Screens: PubChem, several laboratories
RanGTP-Impb inh – inhibitors of RanGTP-importin-beta interaction, primary screen, biochemical, FRET, CFP-Ran, YFP-importin-beta, homogeneous. cell-free CFP-Ran/YFP-importin-beta FRET ratio. inhibition, % (concentration not given with the values). 300,000 compounds, 1.1% hits;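 active = more than half of the replicate wells show a fall in the fluorescence ratio signal beyond about 16%, limit read from the data, passing the limit was not always enough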
Runt-CBFb FRET – inhibitors of human RUNX1 Runt domain binding to CBFb. Cerulean-Runt/Venus-CBFb FRET ratio 530/480, 1 h. inhibition, % at 20 µM. 220,000 compounds, 0.46% hits. AID 1496;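 active = inhibition over about 50% at 20 µM in the single-dose screen, limit read from the data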
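Doses: 20 µM compound in 1% DMSO | Material: Cerulean-labeled Runt domain protein | Amount: Each fluorescent fusion protein 100 nM | Schedule: Two 1 h room-temperature incubations shielded from light | Measured by: FRET fluorescence | Evaluation: Loss of energy transfer signal | Controls: Unlabeled CBFb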
Runt-SMMHC FRET – inhibitors of human RUNX1 Runt domain binding to CBFb-SMMHC. inhibition, % at 20 µM. Cerulean-Runt/Venus-CBFb-SMMHC FRET ratio 530/480, 1 h. Q01196+Q13951. 220,000 compounds, 0.74% hits;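 active = mean inhibition across duplicate retests at 20 µM reaching about 50%, limit read from the data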;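 note: inhibitors lower the FRET ratio by blocking Runt binding to CBFb-SMMHC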
CaV13 FRET inh – Primary screen for inhibitors of IQ motif and Ca2+-dependent inactivation inhibitor domain binding in CACNA1D, Förster resonance energy transfer in living cells, …; HEK cells, CFP/YFP FRET ICDI-IQ, plate reader, 10 min; percent FRET-ratio fall versus neutral wells; inhibition, % at 12.3 µM; 340,000 compounds, 0.098% hits; AID 743397;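 active = mean replicate inhibition of at least 30% and at least 1% of replicates passing that level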
Hck Nef HTS – blocks Nef-activated human Hck kinase | P08631 | Recombinant Hck-YEEI plus Nef, Z-Lyte FRET kinase assay | inhibition, % at 20 µM | 220,000 compounds, 0.68% hits;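 active = Hck-Nef kinase inhibition above about 50%, limit read from the data; inactive = inhibition below that limit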
Target sequence (P08631 whole entry, looked up): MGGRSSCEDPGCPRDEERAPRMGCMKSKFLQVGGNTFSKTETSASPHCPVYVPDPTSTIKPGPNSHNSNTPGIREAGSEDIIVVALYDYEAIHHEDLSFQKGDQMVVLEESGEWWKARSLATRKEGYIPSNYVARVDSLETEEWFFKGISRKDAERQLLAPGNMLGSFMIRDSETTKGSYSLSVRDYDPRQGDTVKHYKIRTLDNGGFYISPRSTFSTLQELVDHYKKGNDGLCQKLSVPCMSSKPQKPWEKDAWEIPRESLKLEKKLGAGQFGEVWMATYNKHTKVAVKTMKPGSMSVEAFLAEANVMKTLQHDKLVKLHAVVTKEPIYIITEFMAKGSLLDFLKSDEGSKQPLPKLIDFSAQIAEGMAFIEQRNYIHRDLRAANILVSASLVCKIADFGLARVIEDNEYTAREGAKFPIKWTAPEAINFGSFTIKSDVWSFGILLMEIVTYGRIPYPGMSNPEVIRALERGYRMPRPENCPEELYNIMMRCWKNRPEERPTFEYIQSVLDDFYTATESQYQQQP
Each line names hits and unclear results; the compound was inactive in the other large screens. Hits are enriched below; roughly 1.5% of the tested compounds scored in any of these assays.

CCOC(=O)c1c(C)oc2c1c(CN1CCN(C(=O)OCC)CC1)c(O)c1ccccc12	none
Cc1cc(=O)oc2c(CN3CCOCC3)c(O)ccc12	none (no result: RanGTP-Impb inh, Runt-CBFb FRET, Runt-SMMHC FRET, Hck Nef HTS)
CCN(CC)c1ccc(/C=N/NC(=O)c2ccco2)cc1	none
COc1ccc(C2C3=C(CC(C)(C)CC3=O)N(CCN3CCOCC3)C3=C2C(=O)CC(C)(C)C3)cc1	RanGTP-Impb inh 71, Runt-CBFb FRET 91, Runt-SMMHC FRET 81
Cc1ccc(NC(=O)COC(=O)CSCC(=O)Nc2cc(C)on2)c(C)c1	none (no result: Runt-CBFb FRET, Runt-SMMHC FRET, Hck Nef HTS)
Cc1ccc(NC(=O)O/N=C2\CCCCC2c2ccc([N+](=O)[O-])cc2[N+](=O)[O-])cc1 (stereo unspecified)	none
CCOc1ccc(Nc2cc(C)nc(N3CCOCC3)n2)cc1	RanGTP-Impb inh inconclusive (no result: CaV13 FRET inh)
CCCCn1c(=NC(=O)c2cccnc2)c(C(=O)OCC)cc2c(=O)n3ccccc3nc21	RanGTP-Impb inh 82, Runt-CBFb FRET 93, Runt-SMMHC FRET 62
CC1(C)CC=C(NNC(=O)c2cccnc2)C(=O)C1	none
C/C(=N\NC(=O)c1ccn[nH]1)c1cn(C)nc1C	none
Cc1coc2c1c(C)cc1oc(=O)c(CC(=O)NCC(=O)NCC(=O)O)c(C)c12	none (no result: Runt-CBFb FRET, Runt-SMMHC FRET, Hck Nef HTS)
Nc1ccc(C(=O)Nc2ccco2)cc1	RanGTP-Impb inh 37
CCOC(=O)c1sc2nc(-c3ccccc3)ccc2c1N	RanGTP-Impb inh 30
CCN(CC(=O)NCc1ccc(Cl)cc1)C(=O)CNS(=O)(=O)c1ccc(NC(C)=O)cc1	none (no result: Runt-CBFb FRET, Runt-SMMHC FRET, CaV13 FRET inh, Hck Nef HTS)
N#CC(c1nc2ccccc2nc1N1CCCC1)S(=O)(=O)c1ccccc1 (stereo unspecified)	none
O=C(CSc1nc2ccccc2n1CC(=O)NCc1ccccc1)NCc1ccco1	none (no result: CaV13 FRET inh)
Cc1cccc2cc(C#N)c(N3CCC(O)CC3)nc12	RanGTP-Impb inh 29, Runt-SMMHC FRET 71
COc1ccc2c(CN3CCCC3)cc(=O)oc2c1	none (no result: RanGTP-Impb inh, Runt-CBFb FRET, Runt-SMMHC FRET, Hck Nef HTS)
O=C(NCc1ccc(F)cc1)c1noc2c1CCCCC2	none
COc1ccc(-c2cc(Cl)cc3c(=O)c4ccccc4n(C)c23)cc1F	RanGTP-Impb inh 112 (no result: Runt-CBFb FRET, Runt-SMMHC FRET, Hck Nef HTS)
C(=N\n1cnnc1)/c1ccc(N2CCOCC2)s1	Runt-SMMHC FRET 70
N#C/C(=C\c1ccncc1)c1nc2c(s1)CCCC2	RanGTP-Impb inh inconclusive, Runt-SMMHC FRET 87
COCCCNC(=O)c1cc2c(=O)n3cc(C)ccc3nc2nc1NCC1CCCO1 (stereo unspecified)	RanGTP-Impb inh 173, Runt-SMMHC FRET 60, Hck Nef HTS 193 (no result: CaV13 FRET inh)
Cn1c(/C=C/c2ccccc2)nc2ccccc21	none
NNc1nc2c(-c3ccc(F)cc3)nnn2c2ccccc12	RanGTP-Impb inh 21
CCOC(=O)/C(=C/c1ccc(N2CCC(c3ccccc3)=N2)cc1)C(C)=O	Runt-SMMHC FRET 79 (no result: CaV13 FRET inh)
COc1ccccc1-n1c(-c2ccccc2)c[nH]c1=S	RanGTP-Impb inh inconclusive, Runt-SMMHC FRET 54
CCCCn1c(=O)nc2n(-c3ccccc3C)c3ccccc3cc-2c1=O	RanGTP-Impb inh 130, Runt-SMMHC FRET 82
CCn1c(=N)c(C(=O)NC)cc2c(=O)n3cccc(C)c3nc21	Runt-SMMHC FRET 58 (no result: RanGTP-Impb inh, CaV13 FRET inh, Hck Nef HTS)
COc1ccc(-c2ccc(-c3noc(-c4ccccc4)n3)c(OC)n2)cc1	RanGTP-Impb inh 30
CC(=O)Nc1ccc(OC(=O)Cc2ccc(Cl)cc2)cc1	none (no result: Runt-CBFb FRET, Runt-SMMHC FRET, Hck Nef HTS)
COC(=O)c1oc2c(c1C)C(=O)CC(C)(C)C2	none
OCCCNC(=S)Nc1ccc2nc(-c3ccccn3)c(-c3ccccn3)nc2c1	RanGTP-Impb inh 36
CCOC(=O)c1c(/N=C/c2ccc(O)cc2O)sc2c1CCC2	Runt-SMMHC FRET 56 (no result: CaV13 FRET inh)
Cn1c(=O)c(/C=C/c2ccccc2)nc2ccccc21	RanGTP-Impb inh 53, Runt-SMMHC FRET 99
O=c1c(/C=C(\O)c2ccc(F)cc2)nc2ccccc2n1-c1ccccc1	RanGTP-Impb inh 77
CCOC(=O)C1=C(C)NC2=C(C(=O)CCC2)C1c1cc(OC)ccc1OC (stereo unspecified)	none
CN1CCc2c(sc(/N=C/c3ccco3)c2C(N)=O)C1	Runt-CBFb FRET 106, Runt-SMMHC FRET 62
CCc1ccc(C(=O)NNC(=O)OC)cc1	Runt-CBFb FRET 69
O=C(C1CCCO1)N1CCN(c2ncccn2)CC1 (stereo unspecified)	none
